Test results published in ChEMBL document CHEMBL1154034, “Piperazinyl-glutamate-pyridines as potent orally bioavailable P2Y12 antagonists for inhibition of platelet aggregation” (Bioorg Med Chem Lett, 2009).

Experiments:
P2Y purinoceptor 12 = P2Y purinoceptor 12 (Homo sapiens, UniProt Q9H244); assay: Binding affinity to human recombinant P2Y12 receptor expressed in CHO cells; assay type: cell-based
[1] = Effective half life in Sprague-Dawley rat at 2 mg/kg, iv and 5 mg/kg, po; assay type: ADME, organism-based; settings: in vivo
Summary of the method: (§1)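 Male Sprague–Dawley rats, n = 2–4. Dosed by iv infusion at 2 mg/kg and orally at 5 mg/kg.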

[2] = Volume of distribution at steady state in Sprague-Dawley rat at 2 mg/kg, iv and 5 mg/kg, po; assay type: ADME, organism-based; settings: in vivo, read-out: Vdss; summary of the method: as §1
[3] = Clearance in Sprague-Dawley rat at 2 mg/kg, iv and 5 mg/kg, po; assay type: ADME, organism-based; settings: in vivo; summary of the method: as §1
in vivo = settings: Sprague-Dawley, rat, po, 5 mg/kg

Sequence of P2Y purinoceptor 12 (Q9H244 whole entry): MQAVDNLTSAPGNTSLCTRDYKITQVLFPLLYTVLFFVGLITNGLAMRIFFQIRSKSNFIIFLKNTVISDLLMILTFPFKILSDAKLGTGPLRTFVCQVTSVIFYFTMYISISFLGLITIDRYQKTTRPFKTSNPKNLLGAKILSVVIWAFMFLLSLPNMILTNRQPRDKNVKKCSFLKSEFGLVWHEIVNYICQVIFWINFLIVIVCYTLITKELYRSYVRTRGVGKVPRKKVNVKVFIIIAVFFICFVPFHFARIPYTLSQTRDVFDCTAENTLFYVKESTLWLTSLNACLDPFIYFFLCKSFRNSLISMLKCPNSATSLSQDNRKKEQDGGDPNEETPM

Row | Compound | Ki (P2Y purinoceptor 12) [µM] | further results
1 | CCCCOc1cc(C(=O)N[C@@H](CCC(=O)O)C(=O)N2CCN(C(=O)OCC)CC2)nc(-c2ccccc2)c1 | 0.039 | –
2 | COC(=O)N1CCN(C(=O)[C@H](CCC(=O)O)NC(=O)c2cccc(-c3ccccc3)n2)CC1 | 2.44 | –
3 | CCOC(=O)N1CCN(C(=O)[C@H](CCC(=O)O)NC(=O)c2cc(NCC3CCNCC3)cc(-c3ccccc3)n2)CC1 | 0.19 | –
4 | CCOC(=O)N1CCN(C(=O)[C@H](CCC(=O)O)NC(=O)c2cc(N3CCC(N4CCCC4)CC3)cc(-c3ccccc3)n2)CC1 | 0.034 | –
5 | CCOC(=O)N1CCN(C(=O)[C@H](CCC(=O)O)NC(=O)c2cc(N3CCC(O)CC3)cc(-c3ccccc3)n2)CC1 | 0.042 | –
6 | C=CCOC(=O)N1CCN(C(=O)[C@H](CCC(=O)O)NC(=O)c2cc(OCCO)cc(-c3ccccc3)n2)CC1 | 0.203 | –
7 | CCOC(=O)N1CCN(C(=O)[C@H](CCC(=O)O)NC(=O)c2cc(OCc3ccccc3)cc(-c3ccccc3)n2)CC1 | 0.028 | –
8 | CCCCCOC(=O)N1CCN(C(=O)[C@H](CCC(=O)O)NC(=O)c2cc(N(C)CCS(C)(=O)=O)cc(-c3ccccc3)n2)CC1 | 0.015 | half-life [1]: 12 min; Vd [2]: 1.3 L/kg; clearance [3]: 69 mL/min/kg
9 | CCOC(=O)N1CCN(C(=O)[C@H](CCC(=O)O)NC(=O)c2cc(OCCCO)cc(-c3ccccc3)n2)CC1 | 0.068 | –
10 | CCOC(=O)N1CCN(C(=O)[C@H](CCC(=O)O)NC(=O)c2cc(NCCOC)cc(-c3ccccc3)n2)CC1 | 0.099 | –
11 | CCCCCOC(=O)N1CCN(C(=O)[C@H](CCC(=O)O)NC(=O)c2cc(N3CCC(CN)CC3)cc(-c3ccccc3)n2)CC1 | 0.007 | half-life [1]: 24 min; Vd [2]: 2.6 L/kg; clearance [3]: 70 mL/min/kg; bioavailability (in vivo): 0%
12 | CCCCOC(=O)N1CCN(C(=O)[C@H](CCC(=O)O)NC(=O)c2cc(OC3CCNCC3)cc(-c3ccccc3)n2)CC1 | 0.012 | –
13 | CCCCCOC(=O)N1CCN(C(=O)[C@H](CCC(=O)O)NC(=O)c2cccc(-c3ccccc3)n2)CC1 | 0.011 | half-life [1]: 78 min; Vd [2]: 10.3 L/kg; clearance [3]: 89 mL/min/kg; bioavailability (in vivo): 70%
14 | CCOC(=O)N1CCN(C(=O)[C@H](CCC(=O)O)NC(=O)c2cc(NCCO)cc(-c3ccccc3)n2)CC1 | 0.114 | –
15 | CC(C)OC(=O)N1CCN(C(=O)[C@H](CCC(=O)O)NC(=O)c2cc(OCCO)cc(-c3ccccc3)n2)CC1 | 0.145 | –
16 | CCOC(=O)N1CCN(C(=O)[C@H](CCC(=O)O)NC(=O)c2cc(OCC3CCNCC3)cc(-c3ccccc3)n2)CC1 | 0.076 | –
17 | CN(CCS(C)(=O)=O)c1cc(C(=O)N[C@@H](CCC(=O)O)C(=O)N2CCN(C(=O)OCCC3CCCC3)CC2)nc(-c2ccccc2)c1 | 0.08 | –
18 | CCCCCOC(=O)N1CCN(C(=O)[C@H](CCC(=O)O)NC(=O)c2cc(OCCCC)cc(-c3ccccc3)n2)CC1 | 0.049 | –
19 | CCCCCOC(=O)N1CCN(C(=O)[C@H](CCC(=O)O)NC(=O)c2cc(N3CCC(O)CC3)cc(-c3ccccc3)n2)CC1 | 0.011 | –
20 | CCOC(=O)N1CCN(C(=O)[C@H](CCC(=O)O)NC(=O)c2cc(NC3CCOCC3)cc(-c3ccccc3)n2)CC1 | 0.455 | –
21 | CCOC(=O)N1CCN(C(=O)[C@H](CCC(=O)O)NC(=O)c2cc(N(CC)CC)cc(-c3ccccc3)n2)CC1 | 0.023 | –
22 | C=CCOC(=O)N1CCN(C(=O)[C@H](CCC(=O)O)NC(=O)c2cc(OCCCC)cc(-c3ccccc3)n2)CC1 | 0.099 | –

Row | Compound | Ki (P2Y purinoceptor 12) [µM] | further results
23 | CCCCCOC(=O)N1CCN(C(=O)[C@H](CCC(=O)O)NC(=O)c2cc(OCCO)cc(-c3ccccc3)n2)CC1 | 0.032 | –
24 | CCCCCCOC(=O)N1CCN(C(=O)[C@H](CCC(=O)O)NC(=O)c2cc(N3CCC(COC)CC3)cc(-c3ccccc3)n2)CC1 | 0.033 | –
25 | CCCCOC(=O)N1CCN(C(=O)[C@H](CCC(=O)O)NC(=O)c2cc(OCCOC)cc(-c3ccccc3)n2)CC1 | 0.018 | half-life [1]: 24 min; Vd [2]: 1.5 L/kg; clearance [3]: 49 mL/min/kg; bioavailability (in vivo): 77%
26 | CCOC(=O)N1CCN(C(=O)[C@H](CCC(=O)O)NC(=O)c2cc(OC)cc(-c3ccccc3)n2)CC1 | 0.096 | –
27 | CCOC(=O)N1CCN(C(=O)[C@H](CCC(=O)O)NC(=O)c2cc(NCCN(C)C)cc(-c3ccccc3)n2)CC1 | 0.27 | –
28 | CCCCCCOC(=O)N1CCN(C(=O)[C@H](CCC(=O)O)NC(=O)c2cc(N3CCC(CN)CC3)cc(-c3ccccc3)n2)CC1 | 0.018 | –
29 | CCCCOc1cc(C(=O)N[C@@H](CCC(=O)O)C(=O)N2CCN(C(=O)OC(C)C)CC2)nc(-c2ccccc2)c1 | 0.146 | –
30 | CCOC(=O)N1CCN(C(=O)[C@H](CCC(=O)O)NC(=O)c2cc(OC3CCNCC3)cc(-c3ccccc3)n2)CC1 | 0.068 | –
31 | CCOC(=O)N1CCN(C(=O)[C@H](CCC(=O)O)NC(=O)c2cc(OCCOC)cc(-c3ccccc3)n2)CC1 | 0.092 | –
32 | CCOC(=O)N1CCN(C(=O)[C@H](CCC(=O)O)NC(=O)c2cc(N3CCN(CCN(C)C)CC3)cc(-c3ccccc3)n2)CC1 | 0.047 | –
33 | NCC1CCN(c2cc(C(=O)N[C@@H](CCC(=O)O)C(=O)N3CCN(C(=O)OCCC4CCCC4)CC3)nc(-c3ccccc3)c2)CC1 | 0.069 | –
34 | CCCNc1cc(C(=O)N[C@@H](CCC(=O)O)C(=O)N2CCN(C(=O)OCC)CC2)nc(-c2ccccc2)c1 | 0.064 | –
35 | CCOC(=O)N1CCN(C(=O)[C@H](CCC(=O)O)NC(=O)c2cc(N(C)CCS(C)(=O)=O)cc(-c3ccccc3)n2)CC1 | 0.048 | –
36 | CCOC(=O)N1CCN(C(=O)[C@H](CCC(=O)O)NC(=O)c2cc(NC)cc(-c3ccccc3)n2)CC1 | 0.035 | –
37 | CCOC(=O)N1CCN(C(=O)[C@H](CCC(=O)O)NC(=O)c2cc(N3CCC(COC)CC3)cc(-c3ccccc3)n2)CC1 | 0.018 | –
38 | CCOC(=O)N1CCN(C(=O)[C@H](CCC(=O)O)NC(=O)c2cc(N3CCC(N)CC3)cc(-c3ccccc3)n2)CC1 | 0.027 | –
39 | CC(C)OC(=O)N1CCN(C(=O)[C@H](CCC(=O)O)NC(=O)c2cc(OC3CCNCC3)cc(-c3ccccc3)n2)CC1 | 0.157 | –
40 | CCOC(=O)N1CCN(C(=O)[C@H](CCC(=O)O)NC(=O)c2cc(OCCO)cc(-c3ccccc3)n2)CC1 | 0.157 | –
41 | C=CCOC(=O)N1CCN(C(=O)[C@H](CCC(=O)O)NC(=O)c2cc(OCCOC)cc(-c3ccccc3)n2)CC1 | 0.095 | –
42 | CCCCCCCCOC(=O)N1CCN(C(=O)[C@H](CCC(=O)O)NC(=O)c2cccc(-c3ccccc3)n2)CC1 | 0.014 | –
43 | O=C(O)CC[C@H](NC(=O)c1cc(N2CCC(O)CC2)cc(-c2ccccc2)n1)C(=O)N1CCN(C(=O)OCCC2CCCC2)CC1 | 0.04 | –
44 | CCCCCOC(=O)N1CCN(C(=O)[C@H](CCC(=O)O)NC(=O)c2cc(OC3CCNCC3)cc(-c3ccccc3)n2)CC1 | 0.0038 | half-life [1]: 18 min; Vd [2]: 3.1 L/kg; clearance [3]: 133 mL/min/kg; bioavailability (in vivo): 1%

Row | Compound | Ki (P2Y purinoceptor 12) [µM] | further results
45 | CCCOC(=O)N1CCN(C(=O)[C@H](CCC(=O)O)NC(=O)c2cccc(-c3ccccc3)n2)CC1 | 0.027 | –
46 | CCCCOC(=O)N1CCN(C(=O)[C@H](CCC(=O)O)NC(=O)c2cc(OCCO)cc(-c3ccccc3)n2)CC1 | 0.021 | –
47 | Cc1cccc(N2CCN(C(=O)[C@H](CCC(=O)O)NC(=O)c3cccc(-c4ccccc4)n3)CC2)c1 | > 5.7 | –
48 | CCOC(=O)N1CCN(C(=O)[C@H](CCC(=O)O)NC(=O)c2cc(NCc3ccccc3)cc(-c3ccccc3)n2)CC1 | 0.026 | –
49 | CCOC(=O)N1CCN(C(=O)[C@H](CCC(=O)O)NC(=O)c2cc(OCCCN)cc(-c3ccccc3)n2)CC1 | 0.214 | –
50 | C=CCOC(=O)N1CCN(C(=O)[C@H](CCC(=O)O)NC(=O)c2cc(OC3CCNCC3)cc(-c3ccccc3)n2)CC1 | 0.093 | –
51 | Cc1cccc(N2CCN(C(=O)[C@H](CCC(=O)O)NC(=O)c3cc(-c4ccccc4)cc(-c4ccccc4)n3)CC2)c1 | 0.0057 | –
52 | CCOC(=O)N1CCN(C(=O)[C@H](CCC(=O)O)NC(=O)c2cc(OCCN)cc(-c3ccccc3)n2)CC1 | 0.328 | –
53 | CCCCCOC(=O)N1CCN(C(=O)[C@H](CCC(=O)O)NC(=O)c2cc(OCCOC)cc(-c3ccccc3)n2)CC1 | 0.01 | –
54 | CCCCCCOC(=O)N1CCN(C(=O)[C@H](CCC(=O)O)NC(=O)c2cc(N(C)CCS(C)(=O)=O)cc(-c3ccccc3)n2)CC1 | 0.036 | –
55 | CCCCCCCOC(=O)N1CCN(C(=O)[C@H](CCC(=O)O)NC(=O)c2cccc(-c3ccccc3)n2)CC1 | 0.007 | –
56 | CCCCCCOC(=O)N1CCN(C(=O)[C@H](CCC(=O)O)NC(=O)c2cccc(-c3ccccc3)n2)CC1 | 0.043 | half-life [1]: 42 min; Vd [2]: 1.7 L/kg; clearance [3]: 29 mL/min/kg; bioavailability (in vivo): > 95%
57 | CCCCCOC(=O)N1CCN(C(=O)C(CCC(=O)O)NC(=O)c2cc(N3CCC(COC)CC3)cc(-c3ccccc3)n2)CC1 (single isomer, unassigned) | 0.51 | –
58 | CCCCOC(=O)N1CCN(C(=O)[C@H](CCC(=O)O)NC(=O)c2cccc(-c3ccccc3)n2)CC1 | 0.029 | –
59 | CCCCOC(=O)N1CCN(C(=O)[C@H](CCC(=O)O)NC(=O)c2cc(OCCCC)cc(-c3ccccc3)n2)CC1 | 0.036 | –
60 | CCOC(=O)N1CCN(C(=O)[C@H](CCC(=O)O)NC(=O)c2cc(OC(CC)C(=O)N(CC)CC)cc(-c3ccccc3)n2)CC1 (some centres not stated) | 0.081 | –
61 | CCOC(=O)N1CCN(C(=O)[C@H](CCC(=O)O)NC(=O)c2ccccn2)CC1 | > 5.4 | –
62 | CCOC(=O)N1CCN(C(=O)[C@H](CCC(=O)O)NC(=O)c2cc(N3CCC(CN)CC3)cc(-c3ccccc3)n2)CC1 | 0.014 | –
63 | CCCCCCOC(=O)N1CCN(C(=O)[C@H](CCC(=O)O)NC(=O)c2cc(N3CCC(O)CC3)cc(-c3ccccc3)n2)CC1 | 0.024 | –
64 | COCCOc1cc(C(=O)N[C@@H](CCC(=O)O)C(=O)N2CCN(C(=O)OC(C)C)CC2)nc(-c2ccccc2)c1 | 0.189 | –
